Results reported in ChEMBL document CHEMBL3414479, “Structure-based lead optimization and biological evaluation of BAX direct activators as novel potential anticancer agents” (J Med Chem, 2015).
Calls of active or inactive are those of the source. No cut-off for these calls is given here.

Legend:
[1] = system: Lewis lung carcinoma cell line; assay: Antitumor activity against mouse LLC cells allografted in BD2F mouse assessed as tumor growth inhibition at 1.25 mg/kg, ip administered every other day for 5 treatments relative to control; assay type: functional; conditions: route intraperitoneal, read-out: TGI
[2] = system: Lewis lung carcinoma cell line; assay: Antitumor activity against mouse LLC cells allografted in C57BL/6 mouse assessed as tumor growth inhibition at 60 mg/kg, ip administerd for 14 days measured on day 15 relative to control; conditions: read-out: TGI
[3] = target: Apoptosis regulator Bcl-2 (Homo sapiens, UniProt P10415); assay: Displacement of FITC-BIM from recombinant human Bcl-2 expressed in Escherichia coli after 30 mins by fluorescence polarization assay
Chain of Apoptosis regulator Bcl-2 (P10415 whole entry): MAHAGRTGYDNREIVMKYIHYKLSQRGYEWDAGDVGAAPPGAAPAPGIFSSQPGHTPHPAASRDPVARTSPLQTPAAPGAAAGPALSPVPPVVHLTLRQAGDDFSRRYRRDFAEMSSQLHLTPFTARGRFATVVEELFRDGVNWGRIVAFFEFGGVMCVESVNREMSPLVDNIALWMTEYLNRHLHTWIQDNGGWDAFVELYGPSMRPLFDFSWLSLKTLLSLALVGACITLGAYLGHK
How it was run: (§1)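 Fluorescence polarization competition: serial compound dilutions in 20 mM Hepes-KOH pH 7.4, 150 mM NaCl with 50 nM FITC-BIM; after 5 min, E. coli-expressed recombinant protein added at 1 µM; polarization read after 30 min incubation. Triplicates; Ki from nonlinear regression of competitive binding curves.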

[4] = system: MEF; assay: Induction of apoptosis in MEF assessed as appearance of fragmented nuclei and cell membrane blebbing at 15 uM after 24 hrs by DAPI staining; assay type: functional, cell-based; conditions: Mus musculus
How it was run: (§2)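 MEF wild-type or knockout clones (Bcl2, Bad, Bid, Bak, Bax, Bax/Bak) treated 24 h with compound (15 µM for single-concentration data) or 0.1% DMSO vehicle; apoptosis scored by fragmented nuclei and membrane blebbing. EC50 values are means of three experiments with s.d.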

[5] = system: MEF; assay: Induction of apoptosis in Bid-deficient MEF assessed as appearance of fragmented nuclei and cell membrane blebbing at 15 uM after 24 hrs by DAPI staining; assay type: functional, cell-based; conditions: Mus musculus; how it was run: as §2
[6] = system: MEF; assay: Induction of apoptosis in Bax/Bak-deficient MEF assessed as appearance of fragmented nuclei and cell membrane blebbing at 15 uM after 24 hrs by DAPI staining; assay type: functional, cell-based; conditions: Mus musculus; how it was run: as §2
[7] = system: MEF; assay: Induction of apoptosis in Bax-deficient MEF assessed as appearance of fragmented nuclei and cell membrane blebbing at 15 uM after 24 hrs by DAPI staining; assay type: functional, cell-based; conditions: Mus musculus; how it was run: as §2
[8] = system: MEF; assay: Induction of apoptosis in Bcl2-deficient MEF assessed as appearance of fragmented nuclei and cell membrane blebbing at 15 uM after 24 hrs by DAPI staining; assay type: functional, cell-based; conditions: Mus musculus; how it was run: as §2
[9] = system: MEF; assay: Induction of apoptosis in Bad-deficient MEF assessed as appearance of fragmented nuclei and cell membrane blebbing at 15 uM after 24 hrs by DAPI staining; assay type: functional, cell-based; conditions: Mus musculus; how it was run: as §2
[10] = target: Bcl-2-like protein 1 (Homo sapiens, UniProt Q07817); assay: Displacement of FITC-BIM from recombinant human Bcl-XL expressed in Escherichia coli after 30 mins by fluorescence polarization assay; how it was run: as §1
Chain of Bcl-2-like protein 1 (Q07817 whole entry, the tested form may be a part): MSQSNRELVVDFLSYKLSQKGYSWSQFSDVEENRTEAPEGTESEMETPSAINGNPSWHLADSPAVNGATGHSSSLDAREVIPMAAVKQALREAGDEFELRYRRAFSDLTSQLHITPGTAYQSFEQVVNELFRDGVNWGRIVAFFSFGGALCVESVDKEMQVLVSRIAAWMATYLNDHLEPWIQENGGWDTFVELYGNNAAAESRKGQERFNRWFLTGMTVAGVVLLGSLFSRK

[11] = system: MEF; assay: Induction of apoptosis in Bak-deficient MEF assessed as appearance of fragmented nuclei and cell membrane blebbing at 15 uM after 24 hrs by DAPI staining; assay type: functional, cell-based; conditions: Mus musculus; how it was run: as §2
[12] = system: MEF; assay: Induction of apoptosis in Bax-deficient MEF assessed as appearance of fragmented nuclei and cell membrane blebbing after 24 hrs by DAPI staining; assay type: functional, cell-based; conditions: Mus musculus; how it was run: as §2
[13] = system: MEF; assay: Induction of apoptosis in Bad-deficient MEF assessed as appearance of fragmented nuclei and cell membrane blebbing after 24 hrs by DAPI staining; assay type: functional, cell-based; conditions: Mus musculus; how it was run: as §2
[14] = system: MEF; assay: Induction of apoptosis in Bcl2-deficient MEF assessed as appearance of fragmented nuclei and cell membrane blebbing after 24 hrs by DAPI staining; assay type: functional, cell-based; conditions: Mus musculus; how it was run: as §2
[15] = system: MEF; assay: Induction of apoptosis in wild-type MEF assessed as appearance of fragmented nuclei and cell membrane blebbing after 24 hrs by DAPI staining; assay type: functional, cell-based; conditions: Mus musculus; how it was run: as §2
[16] = system: MEF; assay: Induction of apoptosis in Bak-deficient MEF assessed as appearance of fragmented nuclei and cell membrane blebbing after 24 hrs by DAPI staining; assay type: functional, cell-based; conditions: Mus musculus; how it was run: as §2
[17] = system: MEF; assay: Induction of apoptosis in Bid-deficient MEF assessed as appearance of fragmented nuclei and cell membrane blebbing after 24 hrs by DAPI staining; assay type: functional, cell-based; conditions: Mus musculus; how it was run: as §2
[18] = system: MEF; assay: Induction of apoptosis in Bax/Bak-deficient MEF assessed as appearance of fragmented nuclei and cell membrane blebbing after 24 hrs by DAPI staining; assay type: functional, cell-based; conditions: Mus musculus; how it was run: as §2
[19] = system: Mus musculus; assay: Toxicity in C57BL/6J mouse allografted with mouse LLC1 cells assessed as evidence of behavioral side effect at 1 mg/kg, ip qd administered from day 14 to 17 post tumor implantation measured during compound dosing; assay type: organism-based; design: dose 1 mg/kg, route intraperitoneal; conditions: in vivo
[20] = organism: Mus musculus; assay: Toxicity in C57BL/6J mouse assessed as effect on lung; assay type: organism-based; conditions: in vivo
[21] = Cytotoxicity against C57BL/6J mouse primary splenocytes assessed as effect on apoptosis rate at 10 uM after 72 hrs by DAPI staining; assay type: cell-based; conditions: splenocyte
How it was run: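 Primary splenocytes exposed 72 hours to 10 µM; apoptosis rate determined by counting apoptotic nuclei; mean with s.d. reported.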

[22] = organism: Mus musculus; assay: Toxicity in C57BL/6J mouse assessed as effect on heart; assay type: organism-based; conditions: in vivo
[23] = organism: Mus musculus; assay: Toxicity in C57BL/6J mouse assessed as effect on femoral muscle; assay type: organism-based, Muscle tissue; conditions: in vivo
[24] = system: Mus musculus; assay: Toxicity in C57BL/6J mouse allografted with mouse LLC1 cells assessed as change in body weight at 1 mg/kg, ip qd administered from day 14 to 17 post tumor implantation measured during compound dosing; assay type: organism-based; design: dose 1 mg/kg, route intraperitoneal; conditions: in vivo
[25] = system: Mus musculus; assay: In vivo activation of Bax in mouse LLC1 cells allografted in C57BL/6J mouse at 1 mg/kg, ip qd administered from day 14 to 17 post tumor implantation measured on day 17 by immunoprecipitation assay; assay type: functional, organism-based; design: dose 1 mg/kg
How it was run: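 Mice carrying tail-vein-injected LLC1 lung tumors received 1 mg/kg intraperitoneally once daily days 14–17 (vehicle 1% DMSO); on day 17 lung lysates were immunoprecipitated with conformation-specific anti-BAX 6A7 antibody to detect activated BAX.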

[26] = system: Lewis lung carcinoma cell line; assay: Antitumor activity against mouse LLC1 cells allografted in C57BL/6J mouse assessed as decrease in ratio of tumor burden to lung area at 1 mg/kg, ip qd administered from day 14 to 17 post tumor implantation measured on day 17 by hematoxylin and eosin staining-based microscopic analysis relative to control; assay type: functional; design: scale not given: the % may be the effect or the level left; conditions: route intraperitoneal
How it was run: (§3)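 LLC1 cells injected via tail vein on day 0; from day 14 to day 17 mice given intraperitoneal injection once daily at 1 mg/kg, vehicle 1% DMSO; euthanized day 17. Lungs inspected visually, and H&E-stained lung sections scored as tumor burden to lung area ratio versus vehicle controls.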

[27] = system: Lewis lung carcinoma cell line; assay: Antitumor activity against mouse LLC1 cells allografted in C57BL/6J mouse assessed as reduction of tumor lesions at 1 mg/kg, ip qd administered from day 14 to 17 post tumor implantation measured on day 17 by hematoxylin and eosin staining-based microscopic analysis; assay type: functional, organism-based; design: dose 1 mg/kg; how it was run: as §3
[28] = system: Mus musculus; assay: Toxicity in C57BL/6J mouse allografted with mouse LLC1 cells assessed as mortality at 1 mg/kg, ip qd administered from day 14 to 17 post tumor implantation measured during compound dosing; assay type: organism-based; design: dose 1 mg/kg, route intraperitoneal; conditions: in vivo
[29] = system: MEF; assay: Induction of apoptosis in MEF assessed as appearance of cell membrane blebbing at 15 uM after 24 hrs by DAPI staining in presence of caspase inhibitor Ac-DEVD-CHO; assay type: functional, cell-based; conditions: Mus musculus
How it was run: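 MEF cells treated 24 h at 15 µM in presence of caspase inhibitor Ac-DEVD-CHO (10 µM); cell membrane blebbing assessed by microscopy.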

[30] = system: Mus musculus; assay: Toxicity in C57BL/6J mouse allografted with mouse LLC1 cells assessed as evidence of gross toxicity at 1 mg/kg, ip qd administered from day 14 to 17 post tumor implantation measured during compound dosing; assay type: organism-based; design: dose 1 mg/kg, route intraperitoneal; conditions: in vivo

Ki [3] [µM] | Ki [10] [µM] | SMILES | Activity [4] | Activity [5] | Activity [6] | Activity [7] | Activity [8] | Activity [9] | Activity [11] | further results
– | – | COc1cccc2c1C(=O)c1c(O)c3c(c(O)c1C2=O)C[C@@](O)(C(=O)CO)C[C@@H]3O[C@H]1C[C@H](N)[C@H](O)[C@H](C)O1 [DOXORUBICIN] | – | – | – | – | – | – | – | inhibition in vivo at 1.25 mg/kg [1]: 40%
– | – | O=P1(N(CCCl)CCCl)NCCCO1 (stereo not drawn) [CYCLOPHOSPHAMIDE ANHYDROUS] | – | – | – | – | – | – | – | inhibition in vivo at 60 mg/kg [2]: 40%
> 100 | 30.9 | CCOc1ccccc1N/N=C1\C(=O)N(c2cc(O)cc(-c3ccncc3)c2)N=C1C | Active | Active | inactive | inactive | Active | Active | Active | –
> 100 | > 100 | CCOc1ccccc1CC(=O)C1C(=O)N(c2nc(-c3ccccc3)cs2)N=C1C (stereo not drawn) | inactive | – | inactive | – | – | – | – | –
3 | > 100 | CCOc1ccccc1N/N=C1/C(=O)N(c2nc(-c3ccccc3)cs2)N=C1C | – | – | – | – | – | – | – | EC50 [12]: > 50 µM; EC50 [13]: 3.5 µM; EC50 [14]: 3.2 µM; EC50 [15]: 7.7 µM; EC50 [16]: 6 µM; EC50 [17]: 4 µM; EC50 [18]: > 50 µM
1.9 | 2.4 | CC1=NN(c2nc(-c3ccccc3)cs2)C(=O)/C1=C/c1ccccc1 | Active | Active | inactive | Active | Active | Active | Active | –
2 | 3.4 | CC1=NN(c2nc(-c3ccccc3)cs2)C(=O)/C1=C/c1ccc2ccccc2c1 | Active | Active | inactive | Active | Active | Active | Active | –
> 100 | > 100 | CCOc1ccccc1N/N=C1\C(=O)N(c2cc(O)cc(-c3ccccc3)c2)N=C1C | Active | Active | inactive | inactive | Active | Active | Active | –
> 100 | > 100 | CCOc1ccccc1N/N=C1\C(=O)N(c2cc(O)cc(-c3cccc(N)c3)c2)N=C1C | Active | Active | inactive | Active | Active | Active | Active | –
1.6 | > 100 | CC1=NN(c2nc(-c3ccccc3)cs2)C(=O)/C1=C/C(c1ccccc1)c1ccccc1 | Active | Active | inactive | Active | Active | Active | Active | –
> 100 | > 100 | CCOc1ccccc1C(=O)C(=O)C1C(=O)N(c2nc(-c3ccccc3)cs2)N=C1C (stereo not drawn) | inactive | – | inactive | – | – | – | – | –
33.9 | 3.4 | CC1=NN(c2cc(O)cc(-c3ccc(N(C)C)cc3)c2)C(=O)/C1=N\Nc1ccc2ccccc2c1 | Active | Active | inactive | inactive | Active | Active | Active | –
4.2 | > 100 | CCOc1ccccc1N/N=C1\C(=O)N(c2cccc(-c3ccc(N(C)C)cc3)c2)N=C1C | Active | Active | inactive | Active | Active | Active | Active | –
2 | 6.8 | CC1=NN(c2nc(-c3ccccc3)cs2)C(=O)/C1=C/c1ncc[nH]1 | Active | Active | inactive | Active | Active | Active | Active | –
1.9 | 15.5 | CCOc1ccccc1N/N=C1\C(=O)N(c2cc(O)cc(-c3ccc(C(C)C)cc3)c2)N=C1C | Active | Active | inactive | Active | Active | Active | Active | –
1.6 | 3.1 | CC1=NN(c2nc(-c3ccccc3)cs2)C(=O)/C1=C/c1ccc(-c2ccccc2)cc1 | Active | Active | inactive | Active | Active | Active | Active | –
> 100 | > 100 | CCOc1ccccc1N/N=C1\C(=O)N(c2cc(O)cc(-c3cccs3)c2)N=C1C | inactive | – | inactive | – | – | – | – | –

SMILES | Ki [3] [µM] | Ki [10] [µM] | Activity [4] | Activity [5] | Activity [6] | Activity [7] | Activity [8] | Activity [9] | Activity [11] | further results
CCOc1ccccc1N/N=C1\C(=O)N(c2cc(O)cc(-c3ccc(N(C)C)cc3)c2)N=C1C | 12 | > 100 | – | – | – | – | – | – | – | Activity [19]: Non-toxic; EC50 [12]: > 50 µM; Activity [20]: Non-toxic; EC50 [13]: 0.8 µM; Activity [21]: Non-toxic; Activity [22]: Non-toxic; Activity [23]: Non-toxic; Activity [24]: Non-toxic; EC50 [14]: 0.6 µM; Activity [25]: Active; Activity [26]: 50%; Activity [27]: Active; EC50 [15]: 1.1 µM; Activity [28]: Non-toxic; EC50 [16]: 1.3 µM; EC50 [17]: 0.7 µM; Activity [29]: inactive; Activity [30]: Non-toxic; EC50 [18]: > 50 µM
